From the EternaBench riboswitch data come the findings set out here.

The series relates to MS2 coat protein. The experiment in a line: apparent Kd, MS2 coat protein; higher = weaker binding; RNA-MaP array; FMN 200 µM where present. In short, it runs like this:
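On Illumina sequencing-chip clusters, designs were transcribed by stalled E. coli RNA polymerase and titrated with SNAP-549-labelled MS2 coat protein (0.7 or 1.5 nM, doubling to 3 µM), without and then with constant ligand, in 100 mM Tris-HCl pH 7.5, 80 mM KCl, 4 mM MgCl2, BSA, DTT, yeast tRNA and Tween-20. Apparent Kd is the median of filtered per-cluster curve fits to green signal normalised to red-channel RNA signal and control-cluster median Fmax.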

Setting [1] is: designed as: OFF switch for flavin mononucleotide, no ligand.
Where [2] appears, read: ligand present: flavin mononucleotide, designed as: OFF switch for flavin mononucleotide.
Where [3] appears, read: designed as: ON switch for flavin mononucleotide, no ligand.
[4] abbreviates: ligand present: flavin mononucleotide, designed as: ON switch for flavin mononucleotide.

With “AUCAGCUCGUCAGGAUAUACGUCACUGCGUCAGCAGUGUGGUAACAUCACAUGAGGAUCACCCAUGUAGAAGGGACGAGCUGAU”, the “apparent Kd” value runs as follows: under setting [1], 0.00584 µM; under setting [2], 0.0113 µM.
The matching figures for “AUACUAAAUGAAGGAUAUCUAAGCAUAAACCUGAGAGAAGGUCAUUUUUACAUGAGGAUCACCCAUGUUGUGAUUAAUGGGUUA”: 0.0718 µM and 0.144 µM.
The matching figures for “UUUCUCUGGGCGUCUUCUUACAUGAGGAUCACCCAUGUUUCAUAGGAUAUGCUAUAGUGUUACAUGCAGAAGGAUGUUUGUUUU”: 0.234 µM and 0.474 µM.
Take “UGGUUCAUGGGAGGAUAUGGGAUGAUAACAUGAGGAUCACCCAUGUUAAAGAUGCCGAGAGGCAACUAGAAGGCCCAUGAACCU”: the “apparent Kd” value under setting [3] worked out at 0.268 µM and the “apparent Kd” value under setting [4] is 0.0617 µM.
As to “GGCCGUAAUAAGGAUAUCACUAGCUUCGGCUAGUGAGAAGGUAUUACAUGAGGAUCACCCAUGUGGUCAGGCCA”, the “apparent Kd” value was 0.279 µM under setting [1] and 0.73 µM under setting [2].
On to “GACCCUAAUGAGAAGGUGUGUAUAAAUUAUAUACAAGGAUAUCGGUCGAGCGUGUUGACAUGAGGAUCACCCAUGUUGAGGGUU”, for which the “apparent Kd” value reads like this: under setting [3], 0.0268 µM; under setting [4], 0.0104 µM.
Take “AGCAUGUGAGGAUAUGUGAGCCUCAUCCGAAGGACGAGGGAAUAGAAGGCACAUGAGGAUCACCCAUGUGAUGA”: the “apparent Kd” value reads like this: under setting [1], 0.0273 µM; under setting [2], 0.0743 µM.
For “GAUCCUUCUGUUAGGAUAUGCUUUGGGCUUCCGCAGCAGAAGGAACAUGAGGAUCACCCAUGUCAAAUAACAUC”, in that order: 0.0214 µM and 0.0228 µM.
With “UCAUACAUUCGAGGAUAUCGGUGAUUAAUUUUACGAGAAGGCGAUAUAAGAUUUAAUUUUUAAGACAUGAGGAUCACCCAUGUA”, the “apparent Kd” value by setting is: under setting [3], 0.0307 µM; under setting [4], 0.0296 µM.
Take “GUAAAGUGAGGAUAUGGUAAAGUAAGUAUUUAGUAAGUAAUCCAGAAGGCACAUGAGGAUCACCCAUGUAAAUG”: the “apparent Kd” value under setting [1] came out at 0.0293 µM and the “apparent Kd” value under setting [2] came to 0.0358 µM.
For “AGUCGGAGCAGAGGAUAUACAUGAGGAUCACCCAUGUAAUAAAGUGAAGCCUGGAAGCAGGCAAUGUAGAAGGCUGCUCCGACA”, in that order: 0.0111 µM and 0.0818 µM.
The matching figures for “GAGCCCGAUGAGAAGGGUUACAUGAGGAUCACCCAUGUCGACCUUGGCGUAACAGGAUAUCAUCGAGCUCUGUGCGUUGACCCA”: 0.0255 µM and 0.132 µM.
Consider “CCCAAACUUGGGUUUAAUGGUUCAUAGGAUAUGCUUGUACAUGAGGAUCACCCAUGUACUAUUGUGCAGAAGGGUGCAUGGCAA”, for which the “apparent Kd” value under setting [3] was 0.0398 µM and the “apparent Kd” value under setting [4] turned out to be 0.0263 µM.
As to “AACAGUACAGGAUAUACAUGAGGAUCACCCAUGUGAGAAUUAUGUGGCGUACCACAAAGUAGAAGGGUACUGGA”, the “apparent Kd” value is, setting by setting: under setting [1], 0.0817 µM; under setting [2], 0.308 µM.
For “UUUUAACAUGAGGAUCACCCAUGUGAGGAUAUCGAAAUUUAUAUUAAUAUUUAUUUUACGAGAAGGCACAUUUU”, in that order: 0.098 µM and 0.102 µM.
Take “ACAGACCAUCGAGGAUAUGAACAUGAGGAUCACCCAUGUAAGUGGAAGAUGGUGAUUCCUGGGCUUCAGAAGGCGAACGUCAGG”: the “apparent Kd” value is, setting by setting: under setting [1], 0.00612 µM; under setting [2], 0.0118 µM.
In the case of “AUACUCAUGUAAGGAUAUGCAGCCGUUUCGGCUGCAGAAGGUACUAUAAUACAUGAGGAUCACCCAUGUCUCUCGCAUUGCGGG”, the “apparent Kd” value is, setting by setting: under setting [3], 0.4 µM; under setting [4], 0.101 µM.
In the case of “GUUAUUGACAAGAAGGCAAACAUGAGGAUCACCCAUGUUCUACAUGUAUAUUGAGGAUAUUGCCAAUACAUGAGGAUCACCCAG”, the “apparent Kd” value turned out to be 0.045 µM under setting [1] and 0.0533 µM under setting [2].
The matching figures for “UAUGUUUCGCAGAAGGGAACGGUUUAUAACAAUUCAGGAUAUGCGACAUGAGGAUCACCCAUGUAGCAGUAUAUAGGGUUGAAU”: 0.0075 µM and 0.0459 µM.
“GCUCGAUGAGCUGUCUACAUGAGGAUCACCCAUGUAGAUGGGCAGGAUAUUUACGUGCUUUAUGUAGAGAAGGGCCCAUCGAGC”: the “apparent Kd” value under setting [4] amounted to 0.0288 µM.
On to “CAGCGCUGUUGAGAGGAUAUGCGGUGAUGGACAUGAGGAUCACCCAUGUUAGCGACAGCAUUACGGUAGAAGGCUCCACAGCUGC”, for which the “apparent Kd” value came out at 0.0229 µM under setting [3] and 0.0138 µM under setting [4].
Consider “GAGAGCCGCGAAGGAUAUACAUCCGUGACCGUCAACAUGAGGAUCACCCAUGUAGAAGGUCGCUGCCUCUUGACAACUGACAAG”, for which the “apparent Kd” value is 0.00516 µM under setting [1] and 0.0184 µM under setting [2].
In the case of “AAGGAGUUAGGAUAUGCUGCUCGUCACUUGCGUGAUGAGUAGCAGAAGGGACAUGAGGAUCACCCAUGUAAAAA”, the “apparent Kd” value was 0.0453 µM under setting [1] and 0.0212 µM under setting [2].
“UUUAUUUUUAGAGGAUAUAUUGUGUGUGAGAGAAUAGAAGGCUAAACAUGAGACACACACAUGAGGAUCACCCAUGUUAUGUUU”: the “apparent Kd” value amounted to 0.0626 µM under setting [3] and 0.052 µM under setting [4].
For “CUGGGAUAGUGGGAUAGGGUUGCCAGAAGGGUCUACAUGAGGAUCACCCAUGUGGGUCCGAGUGGACAGGAUAUGGCGUCCGUA”, the “apparent Kd” value is, setting by setting: under setting [1], 0.0126 µM; under setting [2], 0.0453 µM.
As for “AGUUGGCGAGGAUAUACAUGAGGAUCACCCAUGUGAAAUAGAAUAGUGAGGAAGAAAAGUAGAAGGCGCUGACA”, the “apparent Kd” value runs as follows: under setting [1], 0.0587 µM; under setting [2], 0.323 µM.
For “GGAUAGGACAGAGGAUAUACGUGCUAGAGAUACUAACAAAAUUUCCUCACAUGAGGAUCACCCAUGUAGAAGGCUGUCCUAUCG”, in that order: 0.193 µM and 0.187 µM.
For “AGGAGAAAUGUAGGAUAUGGGCAUAUAUAUGGGCAAAGCGCAUAUAUAUGCCCAGAAGGACAUGAGGAUCACCCAUGUUUCCCU”, in that order: 0.0125 µM and 0.0136 µM.
The matching figures for “GAAAUGAUGAUAGGAUAUCCACAGACAUGAGGAUCACCCAUGUUUAUGGGACGAAUCCUUGUGCAGGAGAAGGAUCGUCACUAU”: 0.0647 µM and 0.0395 µM.
As for “AAAAAACAUGAGGAUCACCCAUGUCCUCGGACAUGAGGAUAUGUACAGACUUCGGUCUGUACAGAAGGCAUGUCAA”, the “apparent Kd” value under setting [3] was 0.658 µM and the “apparent Kd” value under setting [4] is 0.585 µM.
Turning to “CUAUUCCGAGGAUAUACAUGAGGAUCACCCAUGUCGGGCCUCCGCGUUUAGCGCCUCAGUAGAAGGCGGGUUUC”, the “apparent Kd” value by setting is: under setting [1], 0.0191 µM; under setting [2], 0.0255 µM.
“CCUUAAAUUGUAAGGAUAUUAAAGCUGCUGAGUUAUAAGAAGGUACAUGAGGAUCACCCAUGUUCGGCAGGGUC”: the “apparent Kd” value under setting [1] is 0.0178 µM and the “apparent Kd” value under setting [2] is 0.0184 µM.
Regarding “AUUUUAAUAUAGGAUAUCGAUUUUAUUAUUUAACGAGAAGGAUAAACAUGAGGAUCACCCAUGUGGUAUCAUGG”, the “apparent Kd” value by setting is: under setting [1], 0.158 µM; under setting [2], 0.14 µM.
As to “UACCUCACUUCUUUGACUCACAUGAGGAUCACCCAUGUAAUAUAGGAUAUGCAUUUUAUUUCUUUGCAGAAGGAUAUUAGUUUU”, the “apparent Kd” value came out at 0.0428 µM under setting [1] and 0.0792 µM under setting [2].
As for “AGUUAAUAUCGAGGAUAUGUCUAAACACAUGAGGAUCACCCAUGUAUGUGUAUAGAAGGCGAUAUUAACAGCAUGUUACAUGCA”, the “apparent Kd” value runs as follows: under setting [3], 0.0288 µM; under setting [4], 0.00858 µM.
As to “UAAAGUUAAGGAGGAUAUUACAUGAGGAUCACCCAUGUAAUGGGCUCGGUGUAAGAAGGCCUUGAGUCGAAGUUUCGGAUAAGG”, the “apparent Kd” value reads like this: under setting [1], 0.00905 µM; under setting [2], 0.0186 µM.
For “AUGUGACAUGAGGAUCACCCAUGUAAGGAUAUAUGACUAAGGACUUCCUUGGUAGCGCGUAGAAGGUACGUGAA”, the “apparent Kd” value by setting is: under setting [1], 0.0196 µM; under setting [2], 0.02 µM.
The matching figures for “UUGUUGUGUGUAGGAUAUGCAUAUUAUUAUUAUGCAGAAGGACAUGAGGAUCACCCAUGUGUAUUAUUAUUAUAUAUUAUAUAU”: 0.0246 µM and 0.0381 µM.
For “CGUUGACAUGAGGAUCACCCAUGUCAGAUUUGGUCAGGAUAUGGUGUGGUUUGGCUAUUGCCAGAAGGGACGUUUG”, the “apparent Kd” value is, setting by setting: under setting [3], 0.0921 µM; under setting [4], 0.0585 µM.
In the case of “GGGUACAUGGGAGGAUAUCCUCAUGAGACAUGAGGAUCACCCAUGUAUUAUAAGCCGAAAGGCAAGGAGAAGGCCCAUGUACCG”, the “apparent Kd” value is 0.0302 µM under setting [3] and 0.017 µM under setting [4].
Take “GAGGUACAUGAGGAUCACCCAUGUGAGGAUAUAGUGGAAGAUUGAGAGAGGUGGAGGACUAGAAGGCACAGUGG”: the “apparent Kd” value runs as follows: under setting [1], 0.0673 µM; under setting [2], 0.0662 µM.
For “CCAUUCAGAGGAUAUGCGCAUAGAUAAGACUUUUUUUUUUAACAUGAGGAUCACCCAUGUAGAAGGCUGUAACC”, in that order: 0.0232 µM and 0.0231 µM.
For “UUUGCAACAUGAGGAUCACCCAUGUAGGAUAUCGCUAUUGUAAUCAUGAAACAUGAUUACAAUAGCGAGAAGGACAUAUGCAAA”, in that order: 0.00754 µM and 0.0104 µM.
The matching figures for “GUUUCACAUGAGGAUCACCCAUGUGAGGAUAUAGAUUUUUUAGUAAUAAUUGUUGGAUUUAGAAGGCGCGUGAU”: 0.022 µM and 0.0215 µM.
As to “CGCAAGUAUACAUGAGGAUCACCCAUGUCAAAUAUGGUAAUCAGAAGGUACAAUUCAAUAUAUAGUAAGGAUAUGAAUUUUGCG”, the “apparent Kd” value is, setting by setting: under setting [3], 0.059 µM; under setting [4], 0.0233 µM.
“GAGCCUCCGUAGAAGGCCGCGGAAUUCGAACGCGGAGGAUAUACAUGAGGAUCACCCAUGUGAAAGUGGAAAGAUAAAACGCUU”: the “apparent Kd” value worked out at 0.0124 µM under setting [1] and 0.0304 µM under setting [2].
With “UUAGACGUCGUAGGAUAUGUAGGAUAUUCCUACAUGAGGAUCACCCAUGUUGACAUGGAAGAAGGACAGAAGGACGAUGUCCAU”, the “apparent Kd” value is, setting by setting: under setting [3], 0.307 µM; under setting [4], 0.00491 µM.
On to “AUAGGCCUAGGAUAUACAUGAGGAUCACCCAUGUUAAUACUUCAAUCAUGAUAAACGUGUAGAAGGAGGAAUAA”, for which the “apparent Kd” value by setting is: under setting [1], 0.0258 µM; under setting [2], 0.0261 µM.
